Data taken from ChEMBL document CHEMBL5038583, “Highly Potent and Selective Butyrylcholinesterase Inhibitors for Cognitive Improvement and Neuroprotection” (J Med Chem, 2021).
The source made the active and inactive calls. No cut-off for these calls is given here.

How the values were obtained:
[1] = Cmax in ICR mouse brain at 10 mg/kg, po measured upto 240 mins; type: ADME, organism-based; set-up: route oral, dose 10 mg/kg, time <=240
In short: (§1)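 ICR mice given 10 mg/kg orally in 5% DMSO/40% PEG400/55% saline (1 mg/mL). Blood (retro-orbital) and brain collected at 30, 60, 120 and 240 min. Brain homogenized in 2 volumes PBS, extracted with ethyl acetate, dried and reconstituted in mobile phase. Plasma processed as in the rat study; LC/MS/MS. Brain/plasma ratios from exposures, AUC(B) vs AUC(P).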

[2] = Ratio of AUC in brain to plasma of ICR mouse at 10 mg/kg, po measured upto 240 mins; type: ADME, organism-based; conditions: read-out: Ratio AUC; in short: as §1
Mus musculus = experiment: Antialzheimer activity in scopolamine-induced ICR mouse model of cognitive impairment assessed as reduction in escape latency at 30 mg/kg, ig administered for 10 consecutive days by Morris water maze test; type: functional, organism-based
In short: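 Male ICR mice (8−10 weeks, 18−20 g), n = 8 per group. Compound at 15 or 30 mg/kg intragastric in DMSO/saline (10:90), given 30 min before scopolamine 3 mg/kg i.p., for 10 consecutive days; tacrine 15 mg/kg as reference. Morris water maze: 5 days of training, probe trial on day 6 with platform removed. Escape latency and trajectory recorded; mean ± SD.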

[3] = MRT (0 to infinity) in overnight fasted Sprague-Dawley rat at 10 mg/kg, iv measured upto 1440 mins by LC/MS/MS analysis; type: ADME, organism-based; conditions: in vivo
In short: (§2)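 Male SD rats (180−220 g), n = 8 per route, fasted overnight with water available. Single 10 mg/kg dose p.o. or i.v. in DMSO/PEG400/saline (10:80:10). Retro-orbital blood taken into heparinized tubes at 1–1440 min. Plasma precipitated with methanol containing theophylline internal standard, then LC/MS/MS against a blank-plasma standard curve. Parameters from noncompartmental extravascular analysis; mean ± SD.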

[4] = Cmax in overnight fasted Sprague-Dawley rat at 10 mg/kg, iv measured upto 1440 mins by LC/MS/MS analysis; type: ADME, organism-based; set-up: route intravenous, dose 10 mg/kg, time <=1440; conditions: in vivo, 24 h; in short: as §2
[5] = Metabolic stability in human liver microsomes assessed as half life at 1 uM measured upto 45 mins in presence of NADPH by LC/MS/MS analysis; type: ADME, Microsome
In short: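 Human liver microsomes 0.5 mg/mL, compound 1 μM final, NADPH 2 mM, at 37 °C. Reactions stopped at 0, 5, 15, 30 and 45 min with acetonitrile containing imipramine internal standard. LC/MS/MS quantitation relative to 0 min; initial rates used for t1/2 and intrinsic clearance; ketanserin as assay control. Mean of two independent experiments.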

SH-SY5Y = experiment: Cytotoxicity against human SH-SY5Y cells assessed as survival rate at 100 uM incubated for 24 hrs by MTT assay; type: functional
In short: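 Cells seeded at 1 × 10⁴/well in DMEM with 10% FBS and left overnight, then given compound (DMSO stock diluted in DMEM) for 24 h at 37 °C. MTT added for 4 h, formazan dissolved in DMSO, absorbance read at 492 nm. Viability taken as OD treated/OD DMEM × 100%; IC50 from three independent experiments, mean SD.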

[6] = Half life in overnight fasted Sprague-Dawley rat at 10 mg/kg, iv measured upto 1440 mins by LC/MS/MS analysis; type: ADME, organism-based; conditions: in vivo; in short: as §2
[7] = Ratio of Cmax in brain to plasma of ICR mouse at 10 mg/kg, po measured upto 240 mins; type: ADME, organism-based; in short: as §1
[8] = AUC (0 to t) in overnight fasted Sprague-Dawley rat at 10 mg/kg, iv measured upto 1440 mins by LC/MS/MS analysis; type: ADME, organism-based; set-up: route intravenous, dose 10 mg/kg, time <=1440; conditions: in vivo, 24 h; in short: as §2

SMILES: Nc1nonc1-c1nc2ccccc2n1CC(=O)Nc1cnc2ccccc2c1
- Cmax [1]: 0.0121 µg/mL
- Kp at 4 h [2]: 0.36
- Activity (Mus musculus): Active
- MRT inf [3]: 14.1 h
- Cmax [4]: 0.48833 µg/mL
- half-life at 1 µM [5]: 2.65 h
- Activity (SH-SY5Y): 62.19%
- half-life [6]: 8.87 h
- Kp at 4 h [7]: 0.24
- AUCt [8]: 0.85964 µg·h/mL
